The source made the active and inactive calls. The calls are words filed in the database; no cut-off is given here.
Assays:
[1] = system: K562; experiment: Antiproliferative activity against human K562 cells assessed as reduction in cell viability after 72 hrs by MTT assay; type: functional, cell-based; details: K562, 72 h
Summary of the method: (§1)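 MTT assay over 72 h, compounds at 64, 16, 4, 1, 0.25, 0.0625 and 0.015625 μM. MTT solution (5 mg/mL) and DMSO added afterwards, 10 min at room temperature, absorbance read at 490 nm. IC50 calculated as the mean ± SD of three independent experiments.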

[2] = system: PBMC; experiment: Cytotoxicity against human PBMC assessed as reduction in cell viability after 72 hrs by MTT assay; type: cell-based; summary of the method: as §1
[3] = Induction of H2S generation in PBS containing Na2S and MB+ cocktail in presence of TCEP/L-cysteine measured at 15 to 20 mins after 20 mins compound incubation by methylene blue dye based UV-Vis spectrophotometric method; type: functional
Summary of the method: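 Na2S standards (5–150 μM) in sodium phosphate buffer reacted 20 min at room temperature with methylene blue cocktail (FeCl3/HCl, N,N-dimethyl-1,4-phenylenediamine/HCl, Zn(OAc)2) to build a 670 nm calibration curve. Compounds from 40 mM THF stock added to phosphate buffer with 1 mM TCEP or L-cysteine. Aliquots taken into the cocktail at set times, incubated 20 min, read at 670 nm. Mean of three experiments.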

[4] = system: Bel-7402; experiment: Cell cycle arrest in human Bel7402 cells assessed as accumulation of cells at G2 phase at 0.45 uM after 48 hrs by propidium iodide/RNase staining based flow cytometric analysis (reference value: 29.97%); type: functional
[5] = system: Bel-7402; experiment: Cell cycle arrest in human Bel7402 cells assessed as accumulation of cells at G2 phase at 0.90 uM after 48 hrs by propidium iodide/RNase staining based flow cytometric analysis (reference value: 29.97%); type: functional
[6] = system: Bel-7402; experiment: Cell cycle arrest in human Bel7402 cells assessed as accumulation of cells at S phase at 0.90 uM after 48 hrs by propidium iodide/RNase staining based flow cytometric analysis (reference value: 39.09%); type: functional
[7] = system: Bel-7402; experiment: Cell cycle arrest in human Bel7402 cells assessed as accumulation of cells at G1 phase at 1.80 uM after 48 hrs by propidium iodide/RNase staining based flow cytometric analysis (reference value: 30.95%); type: functional
[8] = system: Bel-7402; experiment: Cell cycle arrest in human Bel7402 cells assessed as accumulation of cells at S phase at 1.80 uM after 48 hrs by propidium iodide/RNase staining based flow cytometric analysis (reference value: 39.09%); type: functional
[9] = system: Bel-7402; experiment: Cell cycle arrest in human Bel7402 cells assessed as accumulation of cells at G1 phase after 48 hrs by propidium iodide/RNase staining based flow cytometric analysis; type: functional
[10] = system: Bel-7402; experiment: Induction of morphological changes in human Bel7402 cells assessed as chromatin shrinkage at 0.45 to 1.80 uM after 48 hrs by Hoechst 33258 staining-based fluorescent microscopic analysis; type: functional, cell-based
Summary of the method: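 Bel-7402 cells cultured 24 h in 6-well plates at 37 °C, then exposed 48 h to 0, 0.45, 0.90 or 1.80 μM. Harvested by mild trypsinization and washed twice with PBS. Stained with Hoechst 33258 (2 mg/mL) for 15 min at room temperature in the dark, washed, and viewed by fluorescence microscopy.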

[11] = system: Bel-7402; experiment: Induction of apoptosis in human Bel7402 cells assessed as early apoptotic cells at 0.45 uM after 48 hrs by Annexin V-FITC/propidium iodide staining based flow cytometry (reference value: 2.09%); type: functional
Summary of the method: (§2)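 Bel-7402 cells in 6-well plates treated with 0, 0.45, 0.90 or 1.80 μM, washed twice with PBS and resuspended in annexin V binding buffer. Stained with annexin V-FITC and PI for 15 min at room temperature in the dark, then analysed by flow cytometry. Methods state 24 h exposure; the figure legend states 48 h.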

[12] = system: Bel-7402; experiment: Induction of apoptosis in human Bel7402 cells assessed as necrotic cells at 0.45 uM after 48 hrs by Annexin V-FITC/propidium iodide staining based flow cytometry (reference value: 0.01%); type: functional; summary of the method: as §2
[13] = system: Bel-7402; experiment: Induction of apoptosis in human Bel7402 cells assessed as viable cells at 0.90 uM after 48 hrs by Annexin V-FITC/propidium iodide staining based flow cytometry (reference value: 97.22%); type: functional; details: Bel-7402, 48 h, read-out: Activity; summary of the method: as §2
[14] = system: Bel-7402; experiment: Induction of apoptosis in human Bel7402 cells assessed as early apoptotic cells at 0.90 uM after 48 hrs by Annexin V-FITC/propidium iodide staining based flow cytometry (reference value: 2.09%); type: functional; summary of the method: as §2
[15] = system: Bel-7402; experiment: Induction of apoptosis in human Bel7402 cells assessed as late apoptotic cells at 0.90 uM after 48 hrs by Annexin V-FITC/propidium iodide staining based flow cytometry (reference value: 0.68%); type: functional; summary of the method: as §2
[16] = system: Bel-7402; experiment: Induction of apoptosis in human Bel7402 cells assessed as necrotic cells at 0.90 uM after 48 hrs by Annexin V-FITC/propidium iodide staining based flow cytometry (reference value: 0.01%); type: functional; summary of the method: as §2
[17] = system: Bel-7402; experiment: Induction of apoptosis in human Bel7402 cells assessed as late apoptotic cells at 1.80 uM after 48 hrs by Annexin V-FITC/propidium iodide staining based flow cytometry (reference value: 0.68%); type: functional; summary of the method: as §2
[18] = system: Bel-7402; experiment: Induction of apoptosis in human Bel7402 cells after 48 hrs by Annexin V-FITC/propidium iodide staining based assay; type: functional, cell-based; summary of the method: as §2
[19] = system: Bel-7402; experiment: Induction of mitochondrial membrane potential loss in human Bel7402 cells assessed as cell population with intact mitochondrial membrane potential at 0.90 uM after 48 hrs by JC1 staining-based flow cytometry analysis (reference value: 98.67%); type: functional
Summary of the method: (§3)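 Bel-7402 cells in 6-well plates exposed for 48 h to 0, 0.45, 0.90 or 1.80 μM, DMSO as vehicle. Washed with PBS and stained with JC-1 at room temperature in the dark. Cells with collapsed membrane potential counted by flow cytometry.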

[20] = system: Bel-7402; experiment: Induction of mitochondrial membrane potential loss in human Bel7402 cells assessed as cell population with mitochondrial membrane potential collapse at 1.80 uM after 48 hrs by JC1 staining-based flow cytometry analysis (reference value: 1.28%); type: functional; summary of the method: as §3
[21] = system: Bel-7402; experiment: Induction of mitochondrial membrane potential depolarization in human Bel7402 cells after 48 hrs by JC1 staining-based flow cytometry analysis; type: functional, cell-based; summary of the method: as §3
[22] = system: Bel-7402; experiment: Induction of apoptosis in human Bel7402 cells assessed as reduction in procaspase-3 expression at 0.90 to 1.80 uM after 48 hrs by Western blot analysis; type: functional, cell-based
[23] = system: Bel-7402; experiment: Induction of apoptosis in human Bel7402 cells assessed as reduction in PARP expression at 0.45 to 1.80 uM after 48 hrs by Western blot analysis; type: functional, cell-based
[24] = system: Bel-7402; experiment: Induction of apoptosis in human Bel7402 cells assessed as reduction in Bcl-2 expression at 0.90 to 1.80 uM after 48 hrs by Western blot analysis; type: functional, cell-based
[25] = Selectivity index, ratio of IC50 for human L02 cells to IC50 for human Bel7402 cells after 72 hrs by MTT assay; type: toxicity; details: L02 cells versus Bel7402 cells, read-out: Ratio IC50
[26] = Selectivity index, ratio of IC50 for human PBMC to IC50 for human Bel7402 cells after 72 hrs by MTT assay; type: toxicity; details: PBMC versus Bel7402 cells, read-out: Ratio IC50

In the case of C=C1C(=O)[C@@]23C(=O)OC[C@]4(C(=O)CCC(C)(C)[C@H]4C=O)[C@@H]2CC[C@@H]1[C@H]3OC(=O)CCCC(=O)Oc1ccc(-c2cc(=S)ss2)cc1, the IC50 [1] is reported as 1.01 µM, the IC50 [2] is reported as 19.9 µM and the Activity [3] is reported as “Active”. It also gave an Activity [4] of 22.21%, an Activity [5] of 19.81% and an Activity [6] of 37.9%. For the same compound, the Activity [7] was 49.56%, the Activity [8] was 34.52% and the Activity [9] was “Dose-dependent effect”. For the same compound, the Activity [10] was “Active”, the Activity [11] was 9.92% and the Activity [12] was 0.11%. It also gave a viability at 0.9 µM [13] of 72.5%, an Activity [14] of 15.17% and an Activity [15] of 12.3%. For the same compound, the Activity [16] was 0.06%, the Activity [17] was 36.64% and the Activity [18] was “Dose-dependent effect”. For the same compound, the Activity [19] was 69.04%, the Activity [20] was 58.59% and the Activity [21] was “Dose-dependent effect”. For the same compound, the Activity [22] was “Active”, the Activity [23] was “Active” and the Activity [24] was “Active”. For the same compound, the selectivity ratio at 72 h [25] was 24 and the selectivity ratio at 72 h [26] was 24.

From ChEMBL document CHEMBL4364267, “Hydrogen sulfide donating ent-kaurane and spirolactone-type 6,7-seco-ent-kaurane derivatives: Design, synthesis and antiproliferative properties” (Eur J Med Chem, 2019)
